Test results from ChEMBL document CHEMBL2034930, “Alkylidene branched lupane derivatives: synthesis and antitumor activity” (Eur J Med Chem, 2012).
Active and inactive are the calls of the source. The calls are words filed in the database; no cut-off is given here.

What was measured:
[1] = tested on: 8505C; assay: Cytotoxicity against human 8505C cells after 96 hrs by SRB assay; format: functional, cell-based
Procedure, shortened: (§1)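 Cells exposed to test compounds for 96 h, then viable cells measured by sulforhodamine B staining as a percentage of untreated controls. IC50 read from dose-response curves, averaged over at least three independent experiments. Compounds tested free and also encapsulated in soybean-lecithin liposomes extruded through a 100 nm polycarbonate membrane (hydrodynamic diameter 70-120 nm, Z-average 105 nm, encapsulation >96% by HPLC).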

[2] = tested on: FaDu; assay: Cytotoxicity against human FADU cells after 96 hrs by SRB assay; format: functional, cell-based; procedure, shortened: as §1
[3] = tested on: SW-1736; assay: Cytotoxicity against human SW1736 cells after 96 hrs by SRB assay; format: functional, cell-based; procedure, shortened: as §1
[4] = tested on: SW480; assay: Cytotoxicity against human SW480 cells after 96 hrs by SRB assay; format: functional, cell-based; procedure, shortened: as §1
[5] = tested on: MCF7; assay: Cytotoxicity against human MCF7 cells after 96 hrs by SRB assay; format: functional, cell-based; procedure, shortened: as §1
[6] = tested on: A549; assay: Cytotoxicity against human A549 cells after 96 hrs by SRB assay; format: functional, cell-based; procedure, shortened: as §1
[7] = Cytotoxicity against human 518A2 cells after 96 hrs by SRB assay; format: functional, cell-based; procedure, shortened: as §1
[8] = tested on: A-431; assay: Cytotoxicity against human A431 cells after 96 hrs by SRB assay; format: functional, cell-based; procedure, shortened: as §1
[9] = tested on: HT-29; assay: Cytotoxicity against human HT-29 cells after 96 hrs by SRB assay; format: functional, cell-based; procedure, shortened: as §1
[10] = Cytotoxicity against human A253 cells after 96 hrs by SRB assay; format: functional, cell-based; procedure, shortened: as §1
[11] = tested on: HCT-8; assay: Cytotoxicity against human HCT8 cells after 96 hrs by SRB assay; format: functional, cell-based; procedure, shortened: as §1
[12] = tested on: HCT-116; assay: Cytotoxicity against human HCT116 cells after 96 hrs by SRB assay; format: functional, cell-based; procedure, shortened: as §1
[13] = tested on: DLD-1; assay: Cytotoxicity against human DLD1 cells after 96 hrs by SRB assay; format: functional, cell-based; procedure, shortened: as §1
[14] = Cytotoxicity against human Lipo cells after 96 hrs by SRB assay; format: functional, cell-based; procedure, shortened: as §1
[15] = tested on: A2780; assay: Cytotoxicity against human A2780 cells after 96 hrs by SRB assay; format: functional, cell-based; procedure, shortened: as §1
[16] = tested on: NIH3T3; assay: Cytotoxicity against mouse NIH/3T3 cells after 96 hrs by SRB assay; format: cell-based; conditions: NIH3T3, 96 h; procedure, shortened: as §1
[17] = Solubility of the compound in water; format: physicochemical; conditions: buffer
[18] = tested on: SW480; assay: Induction of apoptosis in human SW480 cells assessed as DNA laddering at 6 uM after 24 hrs; format: functional, cell-based
[19] = tested on: A549; assay: Induction of apoptosis in human A549 cells at 0.8 uM by acridine orange/ethidium bromide staining; format: functional, cell-based
[20] = tested on: SW480; assay: Induction of apoptosis in human SW480 cells assessed as DNA laddering at IC90 concentration after 24 hrs
[21] = Chemical stability of the compound; format: physicochemical
[22] = Homo sapiens, 8505C, 96 h, read-out: IC50
[23] = Homo sapiens, FaDu, 96 h, read-out: IC50
[24] = Homo sapiens, SW-1736, 96 h, read-out: IC50
[25] = Homo sapiens, SW480, 96 h, read-out: IC50
[26] = Homo sapiens, MCF7, 96 h, read-out: IC50
[27] = Homo sapiens, A549, 96 h, read-out: IC50
[28] = Homo sapiens, 518A2, 96 h, read-out: IC50
[29] = Homo sapiens, A-431, 96 h, read-out: IC50
[30] = Homo sapiens, HT-29, 96 h, read-out: IC50
[31] = Homo sapiens, A253, 96 h, read-out: IC50
[32] = Homo sapiens, HCT-8, 96 h, read-out: IC50
[33] = Homo sapiens, HCT-116, 96 h, read-out: IC50
[34] = Homo sapiens, DLD-1, 96 h, read-out: IC50
[35] = Homo sapiens, Lipo, 96 h, read-out: IC50
[36] = Homo sapiens, A2780, 96 h, read-out: IC50

Compound | IC50 [1, 22] [nM] | IC50 [2, 23] [nM] | IC50 [3, 24] [nM] | IC50 [4, 25] [nM] | IC50 [5, 26] [nM] | IC50 [6, 27] [nM] | IC50 [7, 28] [nM] | IC50 [8, 29] [nM] | IC50 [9, 30] [nM] | IC50 [10, 31] [nM] | IC50 [11, 32] [nM] | IC50 [12, 33] [nM] | IC50 [13, 34] [nM] | IC50 [14, 35] [nM] | IC50 [15, 36] [nM] | IC50 [16] [nM] | solubility [17] | also measured
C=C1C[C@]2(C)[C@H]3CC[C@@H]4[C@H]5[C@H](C(=C)C)CC[C@]5(C=O)CC[C@@]4(C)[C@]3(C)CC[C@H]2C(C)(C)C1=O | 1300 | 5100 | 2100 | 2700 | 2100 | 1800 | 3800 | 3000 | 7100 | 1000 | 7100 | 3200 | 3700 | 2700 | 1300 | 4700 | Insoluble | 
C=C(C)[C@@H]1CC[C@]2(C=O)CC[C@]3(C)[C@H](CC[C@@H]4[C@@]5(C)CCC(=O)C(C)(C)[C@@H]5CC[C@]43C)[C@@H]12 [BETULONAL] |  |  |  |  |  |  |  |  |  |  |  |  |  |  |  |  | Insoluble | 
C=C(C)[C@@H]1CC[C@]2(C(=O)OC)CC[C@]3(C)[C@H](CC[C@@H]4[C@@]5(C)C[C@@H](CS(=O)(=O)CCO)C(=O)C(C)(C)[C@@H]5CC[C@]43C)[C@@H]12 | 3400 | 3800 | 3300 | 2600 | 2600 | 3300 | 2600 | 2800 | 2500 | 2500 | 4000 | 2800 | 4400 | 2700 | 2600 | 3200 | Insoluble | 
C=C1C[C@]2(C)[C@H]3CC[C@@H]4[C@H]5[C@H](C(=C)C)CC[C@]5(C(=O)OC)CC[C@@]4(C)[C@]3(C)CC[C@H]2C(C)(C)C1=O | 5000 | 7700 | 4900 | 4500 | 4400 | 5100 | 4200 | 4900 | 5900 | 4000 | 9000 | 4500 | 6400 | 4600 | 5100 | 4900 | Insoluble | Activity [18]: Active; Activity [19]: Active
C=C/C=C1/C[C@]2(C)[C@H]3CC[C@@H]4[C@H]5[C@H](C(=C)C)CC[C@]5(C(=O)OC)CC[C@@]4(C)[C@]3(C)CC[C@H]2C(C)(C)C1=O | 11300 | 17000 | 15000 | 10500 | 11200 | 13000 | 11500 | 13000 | 10900 | 10400 | 14000 | 14600 | 14200 | 11600 | 11200 | 13100 | Insoluble | 
C=C1C[C@]2(C)[C@H]3CC[C@@H]4[C@H]5[C@H](C(=C)C)CC[C@]5(C(=O)O)CC[C@@]4(C)[C@]3(C)CC[C@H]2C(C)(C)C1=O | 600 | 500 | 400 | 400 | 300 | 600 | 500 | 200 | 400 | 400 | 200 | 200 | 400 | 600 | 600 | 800 | Insoluble | Activity [20]: Active; Activity [19]: Active
C=C(C)[C@@H]1CC[C@]2(C(=O)OC)CC[C@]3(C)[C@H](CC[C@@H]4[C@@]5(C)C[C@@H](CC[N+](=O)[O-])C(=O)C(C)(C)[C@@H]5CC[C@]43C)[C@@H]12 |  |  |  |  |  |  |  |  |  |  |  |  |  |  |  |  | Insoluble | 
C=C(C)[C@@H]1CC[C@]2(C(=O)O)CC[C@]3(C)[C@H](CC[C@@H]4[C@@]5(C)CCC(=O)C(C)(C)[C@@H]5CC[C@]43C)[C@@H]12 [BETUNOLIC ACID] |  |  |  |  |  |  |  |  |  |  |  |  |  |  |  |  | Insoluble | 
C=C1C[C@]2(C)[C@H]3CC[C@@H]4[C@H]5[C@H](C(=C)C)CC[C@]5(C(=O)N5CCSCC5)CC[C@@]4(C)[C@]3(C)CC[C@H]2C(C)(C)C1=O | 1500 | 1600 | 1500 | 1500 | 1400 | 1500 | 1500 | 1400 | 1600 | 1400 | 1500 | 1300 | 1500 | 1500 | 1000 | 1900 | Insoluble | 
C=C(C)[C@@H]1CC[C@]2(C(=O)OC)CC[C@]3(C)[C@H](CC[C@@H]4[C@@]5(C)C[C@@H](CSCCO)C(=O)C(C)(C)[C@@H]5CC[C@]43C)[C@@H]12 | 2300 | 2500 | 2100 | 1500 | 1500 | 2100 | 1500 | 1700 | 1400 | 1500 | 2500 | 1900 | 2500 | 1800 | 1600 | 2100 | Insoluble | Activity [18]: Active; Activity [19]: Active
C=C(C)[C@@H]1CC[C@]2(C(=O)OC)CC[C@]3(C)[C@H](CC[C@@H]4[C@@]5(C)CCC(=O)C(C)(C)[C@@H]5CC[C@]43C)[C@@H]12 [METHYL BETULONATE] |  |  |  |  |  |  |  |  |  |  |  |  |  |  |  |  | Insoluble | 
C=C(C)[C@@H]1CC[C@]2(C(=O)OC)CC[C@]3(C)[C@H](CC[C@@H]4[C@@]5(C)C[C@@]6(CCN=N6)C(=O)C(C)(C)[C@@H]5CC[C@]43C)[C@@H]12 |  |  |  |  |  |  |  |  |  |  |  |  |  |  |  |  | Insoluble | IC50 ([1]; 8505c): > 30000 nM; IC50 ([2]; fadu): > 30000 nM; IC50 ([3]; sw-1736): > 30 µmol; IC50 ([4]; sw480): > 30 µmol; IC50 ([5]; mcf7): > 30 µmol; IC50 ([6]; a549): > 30000 nM; IC50 ([7]; 518a2): > 30000 nM; IC50 ([8]; a-431): > 30000 nM; IC50 ([9]; ht-29): > 30 µmol; IC50 ([10]; a253): > 30000 nM; IC50 ([11]; hct-8): > 30 µmol; IC50 ([12]; hct-116): > 30 µmol; IC50 ([13]; dld-1): > 30000 nM; IC50 ([14]; lipo): > 30 µmol; IC50 ([15]; a2780): > 30000 nM
C=C(C)[C@@H]1CC[C@]2(C(=O)OC)CC[C@]3(C)[C@H](CC[C@@H]4[C@@]5(C)C/C(=C\C)C(=O)C(C)(C)[C@@H]5CC[C@]43C)[C@@H]12 | 26400 | 22400 | 21900 | 16000 | 27200 | > 30000 | > 30000 | 26400 | > 30000 | 21600 | 17200 | 24000 | > 30000 | 27800 | 16100 | 29100 | Insoluble | 
C=C(C)[C@@H]1CC[C@]2(CO)CC[C@]3(C)[C@H](CC[C@@H]4[C@@]5(C)CC[C@H](O)C(C)(C)[C@@H]5CC[C@]43C)[C@@H]12 [BETULIN] |  |  |  |  |  |  |  |  |  |  |  |  |  |  |  |  | Insoluble | 
C=C(C)[C@@H]1CC[C@]2(C(=O)OC)CC[C@]3(C)[C@H](CC[C@@H]4[C@@]5(C)C[C@@H](CN(C)C)C(=O)C(C)(C)[C@@H]5CC[C@]43C)[C@@H]12 |  |  |  |  |  |  |  |  |  |  |  |  |  |  |  |  | Insoluble | Stability [21]: Unstable
